# STK33 inh = human STK33 kinase inhibition; Q9BYT3; purified STK33, MBP phosphorylation, ADP-Glo luminescence; inhibition, % at 10 µM; actives 0.073% (n = 320,000); AID 2661;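 active means inhibition at or above 25%, using the most active replicate where run in duplicate; inactive means inhibition below 25%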
# CDK5 p35 inh = CDK5/p35 (human) kinase inhibition | inhibition, % at 10 µM | Recombinant CDK5/p35, ADP-Glo luminescence, 60 min | Q00535+Q15078 | actives 0.01% (n = 330,000);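 active means highest replicate inhibition of at least 50% and at least 75% of replicates reaching 50%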
# DYRK1A inh = blocks rat Dyrk1A kinase activity. Q63470. ADP-Glo luminescence, NFATc1 peptide. inhibition, % at 12.5 µM. actives 0.43% (n = 310,000); in the data active means inhibition above about 50%
# GSK3A inh = inhibitors of human GSK-3 alpha kinase; P49840; ADP-Glo luminescence, 60 min; inhibition, % at 10 µM; actives 0.1% (n = 320,000); AID 2650;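 active means more than half of replicates show inhibition above 20%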;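 further: GST-tagged GSK-3 alpha with peptide substrate and 25 µM ATP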
# GSK3B inh = blocks human GSK3beta kinase activity; AID 2097; activity score (negative = inhibition), % at 10 µM; P49841; actives 0.038% (n = 300,000); GST-GSK3beta kinase, ADP-Glo luminescence, 60 min; active compounds read low;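 active means more than half of replicate wells score below -50%, meaning over 50% inhibition versus plate controls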
# Target sequence (P49841 whole entry, looked up): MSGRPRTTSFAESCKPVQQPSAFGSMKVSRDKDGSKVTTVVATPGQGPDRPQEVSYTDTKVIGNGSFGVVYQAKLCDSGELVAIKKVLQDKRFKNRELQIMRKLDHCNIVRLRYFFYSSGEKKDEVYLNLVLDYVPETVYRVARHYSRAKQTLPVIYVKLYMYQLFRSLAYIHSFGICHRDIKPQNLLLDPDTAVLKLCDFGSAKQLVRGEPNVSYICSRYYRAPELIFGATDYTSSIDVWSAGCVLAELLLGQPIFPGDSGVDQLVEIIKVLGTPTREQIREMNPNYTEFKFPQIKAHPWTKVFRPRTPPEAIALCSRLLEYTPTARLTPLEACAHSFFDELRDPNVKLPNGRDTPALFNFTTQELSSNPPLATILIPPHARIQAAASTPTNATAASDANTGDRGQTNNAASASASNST
#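 Assay system: GST-tagged human GSK3beta kinase, cell-free; Input: 1.6 ng GSK3beta; Medium: Tris/MgCl2 kinase buffer; Timing: 60 min enzyme reaction, room temperature; Signal: ADP-Glo luminescence quantifying ADP generated by kinase; Evaluation: score relative to plate controls; Benchmarks: DMSO neutral wells and GW8510 at 20 µM as positive.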
# Dyrk1A artifact = interferes with ADP-Glo luciferase readout without Dyrk1A | shares compounds with DYRK1A inh | ADP-Glo luciferase artifact assay, no Dyrk1A, luminescence | AC50, µM (series often up to 12 µM) | 1,300 tested, under 10 active;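 active means fitted half-maximal dose AC50 no more than ten times the top valid tested dose, with luminescence dropping as dose rises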
# Hits are given with their value; - = inactive; . = not tested or not shown. Only a selection was taken, and hits are over-represented in it overall.
SMILES,STK33 inh,CDK5 p35 inh,DYRK1A inh,GSK3A inh,GSK3B inh,Dyrk1A artifact
CC(C)c1c(C(=O)N/N=C/c2cccnc2)nnn1-c1nonc1N,-,-,-,-,-,.
Cc1cc(C)c2nc(C(F)(F)F)c(C#N)c(N)c2c1,-,-,-,-,-,.
COC(=O)c1cccc2c1-c1ccccc1/C2=N/O,29.6,-,57.5,-,-,-
Cn1c(=O)[nH]c2cc3ccccc3cc21,-,-,51.9,-,-,-
Oc1ccc(-c2nnc(SCc3ccccc3)o2)cc1,-,-,-,-,.,.
COc1ccc2nc(NC(=O)C3CSC4(C)CCC(=O)N34)sc2c1 (centres undefined),-,-,-,-,-,.
N#C/C(=C\c1ccc(O)c(O)c1)C(=O)NCCc1ccccc1,-,-,70.4,-,.,-
CN(C)S(=O)(=O)c1ccc(NC(=O)c2cc3ccccc3o2)cc1,-,-,75.5,-,-,-
Nc1nonc1C(=O)NCCNS(=O)(=O)c1ccc(F)cc1,-,-,-,-,-,.
Cc1ccccc1C(=O)NNC(=O)CCCCC(=O)NNC(=O)c1ccccc1C,-,-,65.8,-,-,-
COc1ccc(Nc2cc(C)c3ccc(O)cc3n2)cc1,-,-,-,-,-,.
Nc1cc2c(cc1[N+](=O)[O-])-c1ccccc1C2=NO,.,-,79.8,.,.,-
CN1CCN(c2ccc(NC(=O)c3ccc(-c4ccc(Cl)cc4)o3)cc2)CC1,-,-,-,-,-,.
O=C1NC(=O)/C(=C/c2ccc(O)cc2)S1,33.3,-,89.8,-,-,-
O=C(COC(=O)c1ncc(Cl)c(Cl)c1Cl)Nc1ccc(Cl)cn1,-,-,-,-,-,.
O=C1c2ccccc2-c2onc3ccc(N4CCCC4)c1c23,.,-,77,.,-,-
Oc1c(Cl)c(Cl)c2ncccc2c1Cl,.,-,55.1,.,.,-
COc1ccccc1C(=O)Nc1ccnn1C1CCN(CCCc2ccccc2)CC1,-,-,-,-,-,.
CCCCCCCCC[n+]1cccc2c3ccccc3ccc21,-,-,-,-,-,.
COc1ccc(-c2[nH]ncc2-c2ccc3c(c2)OCCO3)c(O)c1,-,-,60,-,-,-
CC(NC(=O)c1ccccc1F)c1nnc(SCC(=O)NC2CCCC2)n1C (centres undefined),-,-,-,-,-,.
O=S(=O)(O)c1cccc(N=Nc2c(O)ccc3ccccc23)c1,60,-,74,-,-,-
O=C(COc1ccc(Nc2ccccc2)cc1)OCC(=O)N1CCCCC1,-,-,-,-,-,.
O=C(NN1C(=O)/C(=C/c2ccc(O)c([N+](=O)[O-])c2)SC1=S)c1ccccc1Cl,-,-,74.0,-,-,-
Nc1nc(N)nc(-c2ccc(Cl)cc2)n1,-,-,62.5,-,-,-
SMILES,STK33 inh,CDK5 p35 inh,DYRK1A inh,GSK3A inh,GSK3B inh,Dyrk1A artifact
Cc1c(C)c2c(OCC(=O)N[C@@H](CC(C)C)C(=O)O)cc3c(c2oc1=O)CCC(C)(C)O3,-,-,-,-,-,.
O=C(CSc1nnnn1-c1ccc(O)cc1)Nc1ccc(N2CCOCC2)c(Cl)c1,-,-,51.0,-,-,-
O=C(NCCCO)c1cc2c(cn1)[nH]c1ccccc12,-,-,-,-,-,.
Cc1ccc2c(c1C)-c1c(ccc(C)c1C)C(=O)C2=O,.,-,54.4,.,.,-
Nc1ccc(S(=O)(=O)O)cn1,-,-,-,-,-,.
COc1ccc(/C=N/n2c(-c3ccccc3)n[nH]c2=S)cc1,-,-,-,-,-,.
N#Cc1c(=O)c2nc(NCCCO)ncc2n2c(=O)c3ccccc3[nH]c12,-,-,55.6,-,-,-
COC(=O)CSc1nc(N)c(C#N)c(C(C)C)c1C#N,-,-,50,-,-,-
CCOCCCNC(=O)/C(C#N)=C/c1cc(Br)c(O)c(Br)c1,.,-,54.7,.,-,-
Oc1ccc(/C=N/n2c(-c3ccccc3)n[nH]c2=S)cc1,34.5,-,55.2,-,-,-
CCN(CC)CCCNc1nc(N)c([N+](=O)[O-])c(NCCO)n1,-,-,-,-,-,.
CN(C)CCNc1ccc2nnn3c4ccc(O)cc4c(=O)c1c23,.,-,.,.,.,.
COc1cc(/C=C(\C#N)C(=O)NCCc2ccccc2)cc(OC)c1O,-,-,-,-,-,.
N#C/C(=C/c1ccc(O)c([N+](=O)[O-])c1)C(=O)Nc1ccccc1,-,-,81.0,-,-,-
COc1ccc(-c2csc(N=C(N)N)n2)cc1,-,-,81.9,-,-,-
O=Cc1ccccc1-c1cn(CCCOCc2ccccc2)nn1,-,-,-,-,-,.
c1csc(CNc2ncnc3ccc(-c4ccc5c(c4)OCCO5)cc23)c1,-,-,72,-,.,-
Oc1c(I)cc(Cl)c2cccnc12,-,-,-,-,-,.
CN(C)c1ccsc1C(=O)NNS(=O)(=O)c1ccc(Cl)cc1,-,-,-,-,-,.
O=C1/C(=C/c2ccsc2)N2CCC1CC2,-,-,-,-,-,.
COCCn1ccc2c(OCC(=O)NCCc3ccccc3)cccc2c1=O,-,-,-,-,-,.
CC(Oc1cccc(Br)c1)C(=O)NNC(=O)CCS(=O)(=O)c1ccccc1 (centres undefined),-,-,.,-,.,.
O=C1NC(=S)S/C1=C/c1ccc(OC(=O)c2ccco2)cc1,-,-,70.8,-,-,-
CCCN(CCC)Cc1c(C(=O)N/N=C/C(C)=C\c2ccco2)nnn1-c1nonc1N,-,-,-,-,-,.
C[N+](C)(CCOc1ccccc1)Cc1ccccc1,.,-,68.9,.,.,-
SMILES,STK33 inh,CDK5 p35 inh,DYRK1A inh,GSK3A inh,GSK3B inh,Dyrk1A artifact
Cc1cc(N2CCC(C)CC2)nc2cccc(O)c12,-,-,50.7,-,-,-
COc1ccc2c(C#CCCO)c(-c3ccc(S(C)(=O)=O)cc3)sc2c1,-,-,56,-,.,-
COc1ccc(C)cc1N(C(=O)c1snc(C(N)=O)c1N)C(C(=O)NC1CCCCC1)c1ccc(C)o1 (centres undefined),.,-,-,.,-,.
O=C(CSc1nnc(CNC(=O)c2ccc(F)cc2)o1)Nc1nccs1,-,-,-,-,-,.
CC(Sc1nnnn1-c1ccc(O)cc1)C(=O)NC1CCCCC1C (centres undefined),-,-,-,-,-,.
Cc1ccccc1C(=O)NNC(=O)Cc1cccc2ccccc12,-,-,-,-,-,.
CCN(CC)CCCNc1ccc2ncn3c4ccc(O)cc4c(=O)c1c23,.,-,87,.,.,-
CCOc1cc(/C=C2\N=C(SC(C)C(N)=O)N(c3ccc(OC(F)F)cc3)C2=O)ccc1O (centres undefined),-,-,-,-,-,.
CCc1ccc2nc(NC(=O)C3CSC4(C)CCC(=O)N34)sc2c1 (centres undefined),-,-,60.8,-,-,-
CCC(C)[C@H]1CNCCN1CCc1cccc2ccccc12 (some centres undefined),-,-,50.9,-,-,-
CC(=O)OCC[C@H](NS(=O)(=O)OCC(Cl)(Cl)Cl)c1ccccc1,-,-,-,-,-,.

# Screens from PubChem BioAssay.
